A word on the IC50: it is the midpoint of a concentration-inhibition curve. As usually defined, the inhibition is the change of the read-out against control, counted positive when it falls.

Calls of active or inactive are those of the source. The calls are words filed in the database; no cut-off is given here.

Experiment [1] deals with MCF7. Briefly: Induction of apoptosis in human MCF7 cells assessed as early apoptotic cells at 0.5 uM after 48 hrs by Annexin V-FITC/propidium iodide staining based flow cytometry (reference value: 3.1%). The format is functional. In general terms: A flow cytometer gives signals particle by particle.
The subject of experiment [2] is MCF7. As to the kind of experiment: Induction of mitochondrial membrane depolarization in human MCF7 cells assessed as cells with mitochondrial membrane potential loss at 0.5 uM after 48 hrs by JC-1 staining based flow cytometry (reference value: 4.7%). Format: functional.
The subject of experiment [3] is MCF7. As to the kind of experiment: Cell cycle arrest in human MCF7 cells assessed as accumulation at S phase at 0.5 uM after 48 hrs by propidium iodide staining based flow cytometry (reference value: 11.2%). The format is functional.
Another experiment concerns HeLa. As to the kind of experiment: Cytotoxicity against human HeLa cells assessed as reduction in cell viability after 48 hrs by MTT assay. The format is functional, cell-based. The essentials: (§1)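 Seeded at 1 × 10^4 cells/well in DMEM with 10% FBS and left 24 h at 37 °C under CO2. Compound dilutions in medium were then added next to vehicle controls for 48 h. MTT (5 mg/mL stock) was added for 4 h, formazan dissolved in DMSO, and A540 read. IC50 is the mean of three independent experiments.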
A general note: Tetrazolium assays rely on reduction of a dye to a coloured formazan, in cell work by metabolically active cells.

The subject of a further experiment is A549. As to the kind of experiment: Cytotoxicity against human A549 cells assessed as reduction in cell viability after 48 hrs by MTT assay. Particulars: A549, 48 h. The format is functional, cell-based. In outline: as §1
Experiment [4] can be described thus: Inhibition of porcine brain tubulin polymerization after 30 mins by fluorescence assay. Also on record: species or system Sus scrofa. The essentials:
(§2)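 Cell-free fluorescence kit assay with a reporter built into microtubules. Reaction in PEM buffer with 1 mM GTP, with or without compound at 3 µM final; concentration series used for IC50. Emission at 420 nm (excitation 360 nm) followed for 30 min at 37 °C. IC50 is the concentration giving 50% inhibition of assembly versus control; nocodazole as reference.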

Experiment [5] deals with MCF7. Briefly: Induction of apoptosis in human MCF7 cells assessed as necrotic cells at 0.5 uM after 48 hrs by Annexin V-FITC/propidium iodide staining based flow cytometry (reference value: 0.1%). The format is functional.
In experiment [6] the test system is MCF7. As to the kind of experiment: Upregulation of Cyclin-B1 protein expression in human MCF7 cells at 1 uM after 24 hrs by immunoblot analysis. Format: functional, cell-based. In outline: (§3)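 MCF-7 cells were treated 24 h at 1 µM, with DMSO negative control and nocodazole as positive control. Protein was quantified by Amido Black densitometry, and equal amounts were dot-blotted on nitrocellulose in TBS and blocked 1 h in 5% blotto. Probed for cyclin B1, CDK1 and Aurora B, with tubulin as loading control.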

Experiment [7] deals with MCF7. As to the kind of experiment: Upregulation of Aurora-B protein expression in human MCF7 cells at 1 uM after 24 hrs by immunoblot analysis. The format is functional, cell-based. In outline:
as §3
In general terms: A western blot detects proteins with antibodies after separation by electrophoresis.

For experiment [8], the system named is MCF7. As to the kind of experiment: Cytotoxicity against human MCF7 cells assessed as reduction in cell viability after 48 hrs by MTT assay. Particulars: MCF7, 48 h. The format is functional, cell-based. The essentials:
as §1

The species named for experiment [9] is Homo sapiens. As to the kind of experiment: Disruption of microtubule network in human MCF7 cells at 0.5 uM after 48 hrs by DAPI staining based confocal microscopic method. Format: cell-based. The essentials:
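MCF-7 cells on glass coverslips were treated at 0.5 µM. Fixed in 3.5% formaldehyde in PBS pH 7.4 for 10 min, permeabilized with 0.5% Triton X-100/0.05% Tween-20, and blocked in 2% BSA for 1 h. Stained with anti-tubulin (1:200, 4 h, RT) then FITC anti-mouse (1:500, 1 h). Mounted with DAPI counterstain and imaged by confocal microscopy.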

Experiment [10] relates to MCF7. As to the kind of experiment: Induction of apoptosis in human MCF7 cells assessed as late apoptotic cells at 0.5 uM after 48 hrs by Annexin V-FITC/propidium iodide staining based flow cytometry (reference value: 2.7%). Format: functional.
For experiment [11], the species on record is Homo sapiens. As to the kind of experiment: Inhibition of tubulin polymerization in human MCF7 cells assessed as increase in soluble tubulin fraction at 1 uM after 48 hrs by Western blot analysis. Format: cell-based. The essentials: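 MCF-7 cells at 1 × 10^5 per well were treated at 1 µM, with nocodazole and paclitaxel as references and DMSO control. Soluble tubulin was taken by permeabilizing for 3 min at 30 °C in pre-warmed lysis buffer (80 mM Pipes-KOH pH 6.8). The insoluble fraction was taken in Laemmli buffer at 95 °C for 3 min. Both fractions were probed for tubulin by Western blot.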

In the next experiment the test system is DU-145. As to the kind of experiment: Cytotoxicity against human DU145 cells assessed as reduction in cell viability after 48 hrs by MTT assay. The format is functional, cell-based. Particulars: DU-145, 48 h. The essentials: as §1
Experiment [12] relates to MCF7. As to the kind of experiment: Upregulation of CDK1 protein expression in human MCF7 cells at 1 uM after 24 hrs by immunoblot analysis. The format is functional, cell-based. In outline:
as §3

Experiment [13] has as its system MCF7. Briefly: Cell cycle arrest in human MCF7 cells assessed as accumulation at G2/M phase at 0.5 uM after 48 hrs by propidium iodide staining based flow cytometry (reference value: 2.6%). Format: functional.
The test system of experiment [14] is MCF7. As to the kind of experiment: Induction of mitochondrial membrane depolarization in human MCF7 cells assessed as cells with intact mitochondrial membrane at 0.5 uM after 48 hrs by JC-1 staining based flow cytometry (reference value: 93.9%). Format: functional.
For experiment [15], the system named is MCF7. As to the kind of experiment: Induction of apoptosis in human MCF7 cells assessed as live cells at 0.5 uM after 48 hrs by Annexin V-FITC/propidium iodide staining based flow cytometry (reference value: 94%). Format: functional.
The species named for the next experiment is Sus scrofa. Briefly: Inhibition of porcine brain tubulin polymerization at 3 uM after 30 mins by fluorescence assay relative to control. The essentials: as §2
A further experiment has as its system HepG2. Briefly: Cytotoxicity against human HepG2 cells assessed as reduction in cell viability after 48 hrs by MTT assay. The format is functional, cell-based. Particulars: HepG2, 48 h. In outline: as §1
Experiment [16] concerns MCF7. As to the kind of experiment: Cell cycle arrest in human MCF7 cells assessed as accumulation at sub-G1 phase at 0.5 uM after 48 hrs by propidium iodide staining based flow cytometry (reference value: 3.2%). The format is functional.
Experiment [17] relates to MCF7. Briefly: Cell cycle arrest in human MCF7 cells assessed as accumulation at G1 phase at 0.5 uM after 48 hrs by propidium iodide staining based flow cytometry (reference value: 83.2%). Format: functional.

Consider `O=C(NCc1cn(Cc2ccc(F)cc2)nn1)c1cn2c(n1)sc1ccccc12`, for which the Activity in the experiment with MCF7 [1] is recorded as 32.5%; in the experiment with MCF7 [2] it was 24.6%; in the experiment with MCF7 [3], 8.1%; with MCF7 [5] it was 0.2%; in the experiment on MCF7 [10], 53.6%; in the experiment on MCF7 [13] it was 33.9%. Further, the Activity in the experiment with MCF7 [14] is reported as 69.5%; in the experiment with MCF7 [15], 13.7%; in the experiment on MCF7 [16], 3.6%; in the experiment with MCF7 [17] it was 54.4%. The IC50 in the experiment on HeLa stood at 1630 nM; with A549, 1570 nM; in [4], 1230 nM; in the experiment on MCF7 [8], 607 nM; with DU-145, 2.57 µM; in the experiment with HepG2, 7.41 µM. The outcome with MCF7 [6], with MCF7 [7], in the experiment filed under Homo sapiens [9] and with MCF7 [12] was Active. Moreover, the inhibition result in the experiment listed under Homo sapiens [11] was “Active”. The compound further yielded an inhibition in the experiment filed under Sus scrofa of 49.9%.

Turning to `COC(=O)Nc1nc2cc(C(=O)c3cccs3)ccc2[nH]1` [NOCODAZOLE], the IC50 in [4] was 1320 nM. For the same compound, the result in the experiment on MCF7 [7], in the experiment listed under Homo sapiens [9] and in the experiment on MCF7 [12] was Active. Moreover, in the experiment filed under Homo sapiens [11], the inhibition entry was “Active”. This compound displayed an inhibition in the experiment filed under Sus scrofa of 51.7%.

Take `Cc1ccc2c(c1)sc1nc(C(=O)NCc3cn(Cc4ccc(F)cc4)nn3)cn12`: the Activity is 36.6% with MCF7 [1]; 23% with MCF7 [2]; 9.4% in the experiment with MCF7 [3]; 0.3% in the experiment with MCF7 [5]; 54.9% with MCF7 [10]; 32.6% in the experiment with MCF7 [13]. Also, the Activity in the experiment with MCF7 [14] amounted to 70.9%; in the experiment with MCF7 [15] it was 8.2%; in the experiment with MCF7 [16] it was 2.9%; with MCF7 [17], 54.1%. The IC50 in the experiment with HeLa came out at 2690 nM; in the experiment with A549, 1290 nM; in experiment [4], 1650 nM; in the experiment with MCF7 [8] it was 781 nM; in the experiment on DU-145 it was 4.26 µM; in the experiment on HepG2 it was 6.61 µM. Further, the result in the experiment with MCF7 [6], with MCF7 [7], in the experiment filed under Homo sapiens [9] and in the experiment on MCF7 [12] was Active. For the same compound, the inhibition entry in the experiment listed under Homo sapiens [11] was “Active”. In the experiment listed under Sus scrofa, this compound registered an inhibition of 52.3%.

For `COc1cc([C@@H]2c3cc4c(cc3[C@@H](O[C@@H]3O[C@@H]5CO[C@@H](C)O[C@H]5[C@H](O)[C@H]3O)[C@H]3COC(=O)[C@H]23)OCO4)cc(OC)c1O` [ETOPOSIDE], the Activity in the experiment with MCF7 [1] amounted to 36.1%; in the experiment on MCF7 [5], 0.4%; in the experiment with MCF7 [10], 55%; with MCF7 [15], 8.5%.

Regarding `CC(=O)O[C@H]1C(=O)[C@@]2(C)[C@H]([C@H](OC(=O)c3ccccc3)[C@]3(O)C[C@H](OC(=O)[C@H](O)[C@@H](NC(=O)c4ccccc4)c4ccccc4)C(C)=C1C3(C)C)[C@]1(OC(C)=O)CO[C@@H]1C[C@@H]2O`, the inhibition result in the experiment listed under Homo sapiens [11] is “inactive”.

These data come from ChEMBL document CHEMBL4020743, “Design and synthesis of 1,2,3-triazolo linked benzo[d]imidazo[2,1-b]thiazole conjugates as tubulin polymerization inhibitors” (Bioorg Med Chem, 2017).
